# Source: ChEMBL document CHEMBL4334552, “Discovery of BMS-986260, a Potent, Selective, and Orally Bioavailable TGFβR1 Inhibitor as an Immuno-oncology Agent” (ACS Med Chem Lett, 2020)
# Calls of active or inactive are those of the source. No cut-off for these calls is given here.
# Experiments:
# TGF-beta receptor type-1 [1] = biological target: T1, TGF-beta receptor type-1 (Homo sapiens, UniProt P36897); assay: Inhibition of TGFbetaR1 in TGFbeta-stimulated human T cells assessed as reduction in SMAD3 phosphorylation preincubated for 1 hr followed by TGFbeta-stimulation for 90 mins by Alphalisa assay
# T1 sequence (P36897 whole entry): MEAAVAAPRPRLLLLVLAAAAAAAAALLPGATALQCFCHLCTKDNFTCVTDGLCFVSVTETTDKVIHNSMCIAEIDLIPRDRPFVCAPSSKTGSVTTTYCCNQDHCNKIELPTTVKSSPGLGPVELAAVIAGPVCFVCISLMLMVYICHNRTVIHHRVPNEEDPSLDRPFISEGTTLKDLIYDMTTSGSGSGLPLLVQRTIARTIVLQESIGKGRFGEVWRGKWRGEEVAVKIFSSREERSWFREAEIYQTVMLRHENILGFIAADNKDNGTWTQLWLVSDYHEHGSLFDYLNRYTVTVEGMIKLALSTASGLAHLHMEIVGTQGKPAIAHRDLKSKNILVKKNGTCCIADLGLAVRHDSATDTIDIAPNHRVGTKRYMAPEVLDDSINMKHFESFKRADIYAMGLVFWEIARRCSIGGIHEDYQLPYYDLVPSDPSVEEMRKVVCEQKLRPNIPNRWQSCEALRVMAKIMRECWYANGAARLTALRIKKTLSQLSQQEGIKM
# [2] = Cardiovascular toxicity in dog assessed as aortic pathology at 5 mg/kg, po for 10 days; type: organism-based, Canis lupus familiaris; conditions: in vivo, 240 h
# Procedure, shortened: (§1)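 Exploratory toxicology studies of 10 days with daily oral dosing in rats and dogs. Cardiovascular findings, including valvulopathy and aortic pathology, were assessed.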
# TGF-beta receptor type-1 [3] = biological target: T2, TGF-beta receptor type-1 (Mus musculus, UniProt Q64729); assay: Inhibition of TGFBR1 in mouse biochemical assay assessed as apparent inhibition constant; conditions: read-out: Ki(app)
# T2 sequence (Q64729 whole entry): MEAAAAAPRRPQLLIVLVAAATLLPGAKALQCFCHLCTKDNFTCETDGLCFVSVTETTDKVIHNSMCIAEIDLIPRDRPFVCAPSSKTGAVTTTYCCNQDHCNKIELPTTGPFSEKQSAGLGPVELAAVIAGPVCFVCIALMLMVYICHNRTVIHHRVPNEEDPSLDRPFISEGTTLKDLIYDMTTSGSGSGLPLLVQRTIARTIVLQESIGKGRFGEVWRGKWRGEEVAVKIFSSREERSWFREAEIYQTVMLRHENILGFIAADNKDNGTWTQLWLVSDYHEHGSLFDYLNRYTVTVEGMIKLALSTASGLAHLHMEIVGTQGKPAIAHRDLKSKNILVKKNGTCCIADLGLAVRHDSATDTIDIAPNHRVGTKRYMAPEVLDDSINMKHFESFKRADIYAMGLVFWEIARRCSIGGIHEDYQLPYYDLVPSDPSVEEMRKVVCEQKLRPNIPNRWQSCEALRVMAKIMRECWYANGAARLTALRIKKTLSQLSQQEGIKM
# TGF-beta receptor type-1 [4] = biological target: T1, TGF-beta receptor type-1; assay: Inhibition of TGFBR1 in human biochemical assay assessed as apparent inhibition constant; conditions: read-out: Ki(app)
# [5] = MRT in Beagle dog at 1 mg/kg, iv; type: ADME, organism-based, Canis lupus familiaris; conditions: in vivo
# Procedure, shortened: (§2)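 Male Beagle dogs (n = 2) were pretreated with pentagastrin and dosed iv at 1 mg/kg and po at 5 mg/kg. The oral vehicle was 5% ethanol, 45% PEG400 and 50% 25 mM acetate buffer pH 4.0. The iv vehicle was 5:45:50 EtOH/PEG400/saline at 1 mL/kg.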
# Cytochrome P450 3A4 = Cytochrome P450 3A4 (Homo sapiens, UniProt P08684); assay: Induction of recombinant CYP3A4 (unknown origin) up to 24 microM; type: ADME; conditions: recombinant enzyme
# Sequence of Cytochrome P450 3A4 (P08684 whole entry): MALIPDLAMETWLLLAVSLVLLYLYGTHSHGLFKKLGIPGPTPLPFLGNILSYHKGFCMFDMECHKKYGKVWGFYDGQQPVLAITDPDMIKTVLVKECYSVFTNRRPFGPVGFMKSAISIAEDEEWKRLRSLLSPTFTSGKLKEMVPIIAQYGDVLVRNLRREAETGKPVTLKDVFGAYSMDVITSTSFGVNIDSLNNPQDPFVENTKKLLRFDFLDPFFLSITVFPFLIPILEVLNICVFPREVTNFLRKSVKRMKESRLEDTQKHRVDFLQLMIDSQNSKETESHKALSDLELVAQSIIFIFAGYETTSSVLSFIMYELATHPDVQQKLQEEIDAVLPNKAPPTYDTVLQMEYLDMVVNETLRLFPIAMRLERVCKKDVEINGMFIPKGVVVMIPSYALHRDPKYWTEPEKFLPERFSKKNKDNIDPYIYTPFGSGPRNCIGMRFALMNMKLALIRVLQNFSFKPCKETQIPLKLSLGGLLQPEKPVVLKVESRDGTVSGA
# [6] = Protein binding in rat serum assessed as unbound fraction; type: ADME, cell-free
# Mus musculus = assay: Antitumor activity in compound-mediated tumor cured C57Bl/6 mouse allografted with mouse MC38 cells assessed as tumor growth following rechallenge with newly implanted mouse LL2 cells treated at 3.75 to 15 mg/kg, po qd for 28 days and cotreated with anti-PD1 at 10 mg/kg, ip every 4 days for 3 doses prior to LL2 cells rechallenge by digital caliper analysis; type: functional, organism-based
# Procedure, shortened: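 Mice cured by oral dosing plus anti-PD-1 (10 mg/kg IP, every 4 days, three doses) were re-implanted with MC38 or LL2 cells. Tumor growth was compared with naive mice.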
# [7] = MRT in Sprague Dawley rat at 5 mg/kg, iv; type: ADME, organism-based; conditions: in vivo
# Procedure, shortened: (§3)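 Male Sprague–Dawley rats (n = 3) received a PEG400 solution iv at 5 mg/kg and po at 10 mg/kg.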
# [8] = Tmax in Sprague Dawley rat at 10 mg/kg, po; type: ADME, organism-based; conditions: in vivo; procedure, shortened: as §3
# [9] = Oral bioavailability in Sprague Dawley rat at 10 mg/kg; type: ADME, organism-based; conditions: in vivo; procedure, shortened: as §3
# Salmonella typhimurium = assay: Genotoxicity against Salmonella typhimurium by Ames test; type: toxicity, organism-based; conditions: salmonella enterica subsp. enterica serovar typhimurium
# [10] = Protein binding in dog serum assessed as unbound fraction; type: ADME, cell-free, Canis lupus familiaris
# [11] = Volume of distribution at steady state in Beagle dog at 1 mg/kg, iv; type: ADME, organism-based, Canis lupus familiaris; conditions: in vivo, read-out: Vdss; procedure, shortened: as §2
# Cytochrome P450 1A2 = biological target: T3, Cytochrome P450 1A2 (Homo sapiens, UniProt P05177); assay: Inhibition of recombinant CYP1A2 (unknown origin); type: ADME
# T3 sequence (P05177 whole entry): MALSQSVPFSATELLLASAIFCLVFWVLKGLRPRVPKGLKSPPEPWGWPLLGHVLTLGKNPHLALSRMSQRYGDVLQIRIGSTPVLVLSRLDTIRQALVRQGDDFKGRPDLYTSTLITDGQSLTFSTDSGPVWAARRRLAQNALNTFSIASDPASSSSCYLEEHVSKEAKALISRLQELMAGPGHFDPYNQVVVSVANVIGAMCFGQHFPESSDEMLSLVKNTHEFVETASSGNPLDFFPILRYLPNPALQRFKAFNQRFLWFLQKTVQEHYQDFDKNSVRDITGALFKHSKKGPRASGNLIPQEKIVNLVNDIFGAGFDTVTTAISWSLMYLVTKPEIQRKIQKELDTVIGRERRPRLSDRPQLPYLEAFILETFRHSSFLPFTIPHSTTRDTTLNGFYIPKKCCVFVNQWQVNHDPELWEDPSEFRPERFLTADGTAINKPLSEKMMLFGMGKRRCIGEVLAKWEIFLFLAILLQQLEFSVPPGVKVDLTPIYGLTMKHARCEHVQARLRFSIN
# [12] = Half life in dog liver microsomes in presence of UGT/UDPGA; type: ADME, Canis lupus familiaris, Microsome
# TGF-beta receptor type-1 [13] = biological target: TGF-beta receptor type-1 (Homo sapiens, UniProt P36897, T204D); assay: Inhibition of His-tagged TGFBR1 kinase domain T204D mutant (unknown origin) incubated for 1 hr by HTRF analysis
# Sequence of TGF-beta receptor type-1 (Homo sapiens, UniProt P36897, T204D) (P36897 34-503 T204D limits assumed): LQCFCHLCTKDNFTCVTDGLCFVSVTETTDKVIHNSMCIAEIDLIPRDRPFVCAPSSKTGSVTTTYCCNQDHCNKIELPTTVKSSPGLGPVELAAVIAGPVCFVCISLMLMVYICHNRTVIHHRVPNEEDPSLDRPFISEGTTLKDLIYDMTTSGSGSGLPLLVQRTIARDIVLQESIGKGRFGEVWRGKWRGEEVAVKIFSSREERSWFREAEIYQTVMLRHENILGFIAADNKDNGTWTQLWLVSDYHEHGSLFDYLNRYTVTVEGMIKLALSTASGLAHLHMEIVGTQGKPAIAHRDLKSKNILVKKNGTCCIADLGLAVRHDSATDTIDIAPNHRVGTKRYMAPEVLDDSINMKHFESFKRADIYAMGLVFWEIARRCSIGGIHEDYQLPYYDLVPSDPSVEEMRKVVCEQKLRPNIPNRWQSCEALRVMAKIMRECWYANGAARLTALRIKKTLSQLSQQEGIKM
# [14] = Cmax in Beagle dog at 5 mg/kg, po; type: ADME, organism-based, Canis lupus familiaris; set-up: dose 5 mg/kg, route oral; conditions: in vivo
# Procedure, shortened: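 Male Beagle dogs, n = 2, pretreated with pentagastrin. The po dose of 5 mg/kg was in 5% ethanol, 45% PEG400 and 50% 25 mM acetate buffer pH 4.0. The iv dose of 1 mg/kg was in 5:45:50 EtOH/PEG400/saline at 1 mL/kg.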
# [15] = Metabolic stability of compound in rat liver microsomes assessed as compound remaining after 10 mins; type: ADME, Microsome; conditions: read-out: Stability
# [16] = Cardiovascular toxicity in rat assessed as aortic pathology at 1 mg/kg, po for 10 days; type: organism-based; conditions: in vivo, 240 h; procedure, shortened: as §1
structure (smiles),measurement,setting,value
N#Cc1cnc2ccc(-c3c(-c4ccc(F)c(Cl)c4)ncn3CCO)nn12,IC50,TGF-beta receptor type-1 [1],150 nM
same,Activity,[2],Toxic
same,Ki,TGF-beta receptor type-1 [3],1.4 nM
same,Ki,TGF-beta receptor type-1 [4],0.8 nM
same,MRT,[5],3.1 h
same,Activity,Cytochrome P450 3A4,Not Active
same,fraction unbound,[6],0.1
same,Activity,Mus musculus,inactive
same,MRT,[7],7.2 h
same,Tmax,[8],1.1 h
same,bioavailability,[9],> 100%
same,Activity,Salmonella typhimurium,Non-Toxic
same,fraction unbound,[10],0.13
same,Vd,[11],1.1 L/kg
same,IC50,Cytochrome P450 1A2,> 20000 nM
same,half-life,[12],1.53 h
same,IC50,TGF-beta receptor type-1 [13],1.6 nM
same,Cmax,[14],11.2 µM
same,remaining at 10 min,[15],91%
same,Activity,[16],Toxic
